Here are results for 4 compounds from ChEMBL document CHEMBL1132183 (J Med Chem, 1999).

In experiment [1] the target is T1, 5-hydroxytryptamine receptor 1A (Homo sapiens) (UniProt P08908).
T1 sequence (whole entry): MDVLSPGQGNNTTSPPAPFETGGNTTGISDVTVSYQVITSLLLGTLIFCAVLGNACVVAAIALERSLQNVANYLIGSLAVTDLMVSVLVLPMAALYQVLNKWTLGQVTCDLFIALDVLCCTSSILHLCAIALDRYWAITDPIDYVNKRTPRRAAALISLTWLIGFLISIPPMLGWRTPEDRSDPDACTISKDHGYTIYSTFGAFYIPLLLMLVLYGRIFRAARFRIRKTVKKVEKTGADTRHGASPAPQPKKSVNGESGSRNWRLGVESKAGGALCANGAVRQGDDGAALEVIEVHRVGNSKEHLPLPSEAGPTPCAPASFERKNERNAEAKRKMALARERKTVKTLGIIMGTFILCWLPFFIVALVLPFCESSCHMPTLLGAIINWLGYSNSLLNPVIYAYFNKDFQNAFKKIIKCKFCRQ
Kind of experiment: Concentration required to obtain 50% maximal stimulation of [35S]GTP gamma-S binding to human cloned 5-HT1A receptors of cell membranes from HeLa cells. In kind it is functional. The method, boiled down:
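[35S]GTPγS binding in membranes of HeLa cells stably expressing human 5-HT1A, in 20 mM HEPES, 3 mM MgSO4, 120 mM NaCl pH 7.4. Preincubation 20 min at 30 °C with 30 μM GDP and drug (0.1 nM–100 μM), then 150–250 pM [35S]GTPγS for 30 min at 30 °C. Stimulation above basal was scaled to the 5-HT maximum (100%). Emax and pD2 came from curve fits; triplicate, 2–3 sessions.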

In experiment [2] the target is T2, Alpha-1B adrenergic receptor (Rattus norvegicus) (UniProt P15823).
T2 sequence (whole entry): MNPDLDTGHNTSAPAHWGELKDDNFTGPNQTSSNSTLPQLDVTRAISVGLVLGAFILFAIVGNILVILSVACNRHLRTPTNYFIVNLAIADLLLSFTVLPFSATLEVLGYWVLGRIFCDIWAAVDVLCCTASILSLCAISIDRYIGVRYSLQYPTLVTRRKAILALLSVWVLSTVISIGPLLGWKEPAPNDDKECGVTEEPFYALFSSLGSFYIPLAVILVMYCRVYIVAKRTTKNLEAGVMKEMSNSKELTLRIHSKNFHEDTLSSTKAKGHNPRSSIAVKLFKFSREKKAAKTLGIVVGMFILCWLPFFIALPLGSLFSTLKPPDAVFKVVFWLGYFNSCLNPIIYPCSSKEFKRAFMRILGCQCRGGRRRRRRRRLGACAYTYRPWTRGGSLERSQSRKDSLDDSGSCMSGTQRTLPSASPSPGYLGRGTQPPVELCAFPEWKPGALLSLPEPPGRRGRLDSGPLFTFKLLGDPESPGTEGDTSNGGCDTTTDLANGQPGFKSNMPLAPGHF
Kind of experiment: Eudisimic ratio(ER) is the antilog of the defference between the pKb and pD2 values against alpha-1B-adrenoceptor subtype. The format is functional. The method, boiled down:
(§1)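 Eudismic ratio is the antilog of the difference between the pKb (functional α1 tissue assays) or pD2 (5-HT1A [35S]GTPγS stimulation) of the eutomer and that of its distomer.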

In experiment [3] the target is Serotonin 2 (5-HT2) receptor (Rattus norvegicus, UniProt P30994+P08909+P14842). Kind of experiment: Displacement of [3H]ketanserin from rat brain 5-hydroxytryptamine 2 receptor. The procedure, abridged: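 Rat cerebral cortex membranes (male Sprague–Dawley) in Tris-HCl pH 7.4 with 10 μM pargiline and 0.1% ascorbic acid were incubated 20 min at 37 °C with 0.7–1.3 nM [3H]ketanserin (5-HT2A). Nonspecific binding was defined by 2 μM ketanserin. Bound label was counted after filtration, and Ki was derived by Cheng–Prusoff.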
On the technique in general: Displacement assays read how much labelled ligand stays bound in the presence of the test substance.

Experiment [4] concerns the target T3, Adrenergic receptor alpha-2 (Rattus norvegicus, UniProt P22086+P19328+P22909).
T3 sequence (P22086 whole entry): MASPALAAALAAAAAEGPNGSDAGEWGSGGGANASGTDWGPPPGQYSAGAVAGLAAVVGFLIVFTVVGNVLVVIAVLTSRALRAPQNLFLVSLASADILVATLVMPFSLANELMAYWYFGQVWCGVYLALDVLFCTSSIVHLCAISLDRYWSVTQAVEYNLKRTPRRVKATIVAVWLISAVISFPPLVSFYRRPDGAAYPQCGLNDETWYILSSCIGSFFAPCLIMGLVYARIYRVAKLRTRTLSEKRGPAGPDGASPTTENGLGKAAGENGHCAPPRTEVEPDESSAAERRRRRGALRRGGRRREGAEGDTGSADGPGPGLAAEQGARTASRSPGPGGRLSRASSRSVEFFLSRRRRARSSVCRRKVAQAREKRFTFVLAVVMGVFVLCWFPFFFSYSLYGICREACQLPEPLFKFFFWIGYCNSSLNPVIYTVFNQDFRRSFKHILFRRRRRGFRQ
T3 sequence (P19328 whole entry): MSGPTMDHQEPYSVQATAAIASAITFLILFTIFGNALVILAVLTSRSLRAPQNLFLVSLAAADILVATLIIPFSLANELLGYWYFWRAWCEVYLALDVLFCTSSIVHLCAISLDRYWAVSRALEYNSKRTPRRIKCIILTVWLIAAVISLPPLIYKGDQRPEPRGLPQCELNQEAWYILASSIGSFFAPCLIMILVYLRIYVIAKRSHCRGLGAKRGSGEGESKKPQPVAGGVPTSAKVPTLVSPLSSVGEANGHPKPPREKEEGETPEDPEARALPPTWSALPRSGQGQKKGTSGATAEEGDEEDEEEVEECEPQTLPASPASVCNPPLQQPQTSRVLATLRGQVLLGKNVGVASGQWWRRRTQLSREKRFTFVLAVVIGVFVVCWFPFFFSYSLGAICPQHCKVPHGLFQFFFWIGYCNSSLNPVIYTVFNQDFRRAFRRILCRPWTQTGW
T3 sequence (P22909 whole entry): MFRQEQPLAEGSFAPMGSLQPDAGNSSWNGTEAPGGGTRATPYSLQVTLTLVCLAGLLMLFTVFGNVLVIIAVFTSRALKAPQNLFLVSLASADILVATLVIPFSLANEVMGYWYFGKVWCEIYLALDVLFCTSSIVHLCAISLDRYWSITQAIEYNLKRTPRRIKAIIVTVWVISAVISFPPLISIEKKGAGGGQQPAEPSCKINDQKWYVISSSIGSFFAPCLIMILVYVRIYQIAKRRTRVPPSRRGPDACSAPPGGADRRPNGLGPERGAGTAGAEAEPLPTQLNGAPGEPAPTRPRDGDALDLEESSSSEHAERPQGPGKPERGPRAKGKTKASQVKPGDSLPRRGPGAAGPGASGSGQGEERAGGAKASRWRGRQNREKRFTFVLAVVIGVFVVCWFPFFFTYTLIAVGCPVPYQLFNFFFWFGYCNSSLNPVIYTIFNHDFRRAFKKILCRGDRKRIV
Kind of experiment: Displacement of [3H]rauwolscine from rat brain Alpha-2 adrenergic receptor. The procedure, abridged: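 Rat cerebral cortex membranes (male Sprague–Dawley) were washed in Tris-HCl pH 7.4 and resuspended with 10 μM pargiline and 0.1% ascorbic acid. They were incubated 30 min at 25 °C with 0.5–1.5 nM [3H]rauwolscine. Nonspecific binding was taken with 10 μM phentolamine. Filtration and scintillation counting followed, and Ki was obtained by Cheng–Prusoff.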

Experiment [5] addresses T1, 5-hydroxytryptamine receptor 1A (Homo sapiens). Description: Eudisimic ratio(ER) is the antilog of the defference between the pKb and pD2 values against 5-hydroxytryptamine 1A receptor. The format is functional. The method, boiled down:
as §1

The structures appear in SMILES notation.

With `O[C@H]1[C@@H](NC[C@H]2COc3ccccc3O2)CC[C@@H]1Oc1ccccc1`, the pD2 in experiment [1] came out at 7.3. Moreover, the ER in experiment [2] amounted to 11. Moreover, the entries for the “Log Ki” value in experiment [3] and in experiment [4] were less than -6 and -6.23, respectively.
With `O[C@@H]1[C@H](NC[C@H]2COc3ccccc3O2)CC[C@H]1Oc1ccccc1`, the ER in experiment [5] was found to be 123; in experiment [2] it was 49. In addition, in experiment [1], the pD2 is 5.87. Further, the “Log Ki” value in experiment [3] is on record as less than -6; in experiment [4], -6.05.
`O[C@H]1[C@@H](NC[C@@H]2COc3ccccc3O2)CC[C@@H]1Oc1ccccc1` came in with a pD2 in experiment [1] of 7.96. In addition, the “Log Ki” value in experiment [4] was -6.21.
Taken in the same sequence, the figures for `O[C@@H]1[C@H](NC[C@@H]2COc3ccccc3O2)CC[C@H]1Oc1ccccc1` were 5.87 and -6.27.
